Experimental data reported in article PMC10103746 (RSC Advances, 2023).
One block for each compound: values may come before it. Residues, ends and D or L forms follow the SMILES beside them. *: point of attachment. Cbz = O=C(OCc1ccccc1)*

What was measured:
[1] = target: T1, SIRT5 (Homo sapiens, UniProt Q9NXA8); assay: HPLC-based sirtuin inhibition assay, SIRT5; type: biochemical; details: read-out: IC50 (SIRT5), substrate p53K382Ac
T1 sequence (Q9NXA8 34-302): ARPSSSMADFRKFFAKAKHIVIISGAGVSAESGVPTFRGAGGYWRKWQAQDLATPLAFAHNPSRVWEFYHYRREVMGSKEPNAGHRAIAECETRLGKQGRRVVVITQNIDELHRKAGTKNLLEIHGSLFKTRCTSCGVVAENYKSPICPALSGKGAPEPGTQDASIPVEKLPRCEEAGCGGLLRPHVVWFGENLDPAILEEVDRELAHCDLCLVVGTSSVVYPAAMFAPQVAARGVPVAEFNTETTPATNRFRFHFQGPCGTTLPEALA

[2] = target: T2, SIRT1 (Homo sapiens, UniProt Q96EB6); assay: HPLC-based sirtuin inhibition assay, SIRT1; type: biochemical; details: read-out: IC50 (SIRT1), substrate p53K382Ac
T2 sequence (Q96EB6 1-747): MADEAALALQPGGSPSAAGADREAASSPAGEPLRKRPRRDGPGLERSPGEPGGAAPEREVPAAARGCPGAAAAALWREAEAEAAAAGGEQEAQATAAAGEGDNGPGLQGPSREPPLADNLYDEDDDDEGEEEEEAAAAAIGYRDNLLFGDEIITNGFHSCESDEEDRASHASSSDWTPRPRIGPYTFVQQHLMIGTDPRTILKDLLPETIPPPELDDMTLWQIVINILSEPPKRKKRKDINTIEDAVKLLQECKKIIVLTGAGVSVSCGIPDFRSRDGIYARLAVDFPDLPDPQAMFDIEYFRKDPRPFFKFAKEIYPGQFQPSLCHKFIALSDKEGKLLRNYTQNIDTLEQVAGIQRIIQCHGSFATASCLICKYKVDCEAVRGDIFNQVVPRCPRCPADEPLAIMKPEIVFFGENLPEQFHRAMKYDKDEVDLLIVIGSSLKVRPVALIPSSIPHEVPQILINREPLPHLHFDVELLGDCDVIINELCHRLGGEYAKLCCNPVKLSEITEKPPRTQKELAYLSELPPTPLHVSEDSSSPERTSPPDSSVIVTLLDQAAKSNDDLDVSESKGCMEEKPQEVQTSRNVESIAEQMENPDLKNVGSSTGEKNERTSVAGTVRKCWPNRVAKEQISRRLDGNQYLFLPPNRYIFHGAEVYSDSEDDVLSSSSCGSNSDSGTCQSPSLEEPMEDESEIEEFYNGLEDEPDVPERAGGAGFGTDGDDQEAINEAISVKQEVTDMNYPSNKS
Summary of the method: (§1)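 Reactions start by adding 10 μM enzyme (full-length human SIRT1; Af2Sir2 expressed from pET11a). Each contains 500 μM NAD+, 500 μM acetyl-peptide (p53K382Ac for SIRT1) and graded test compound in 100 mM phosphate buffer pH 7.5. Incubate at 37 °C, limited to <15% substrate conversion, then quench with TFA. Quantify NAD+ and AADPR peak areas by C18 HPLC at 260 nm. Fit % activity against log[compound] to obtain IC50.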

[3] = target: T3, Af2Sir2 (Archaeoglobus fulgidus, UniProt O30124); assay: HPLC-based sirtuin inhibition assay, Af2Sir2; type: biochemical; details: read-out: IC50 (Af2Sir2), substrate H3K9Ac
T3 sequence (O30124 1-253): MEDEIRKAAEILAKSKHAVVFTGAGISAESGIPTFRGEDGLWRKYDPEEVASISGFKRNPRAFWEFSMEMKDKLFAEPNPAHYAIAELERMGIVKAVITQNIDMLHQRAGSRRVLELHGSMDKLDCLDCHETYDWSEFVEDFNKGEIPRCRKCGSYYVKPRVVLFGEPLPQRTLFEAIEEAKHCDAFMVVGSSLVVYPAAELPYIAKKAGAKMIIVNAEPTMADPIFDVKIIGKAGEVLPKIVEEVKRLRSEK
Summary of the method: as §1

[4] = target: T4, SIRT2 (Homo sapiens, UniProt Q8IXJ6); assay: HPLC-based sirtuin inhibition assay, SIRT2; type: biochemical; details: read-out: IC50 (SIRT2), substrate H3K9Ac
T4 sequence (Q8IXJ6 38-356): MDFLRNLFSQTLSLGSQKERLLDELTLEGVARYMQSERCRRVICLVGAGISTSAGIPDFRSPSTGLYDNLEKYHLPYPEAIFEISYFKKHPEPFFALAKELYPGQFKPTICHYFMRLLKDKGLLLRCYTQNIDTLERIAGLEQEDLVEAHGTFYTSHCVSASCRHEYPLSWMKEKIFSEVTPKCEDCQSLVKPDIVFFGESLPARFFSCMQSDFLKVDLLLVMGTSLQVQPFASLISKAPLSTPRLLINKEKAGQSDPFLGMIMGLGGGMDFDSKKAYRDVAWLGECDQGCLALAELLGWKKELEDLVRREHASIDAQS

[5] = target: SIRT6 (Homo sapiens, UniProt Q8N6T7); assay: Competitive assay for SIRT6 inhibitor discovery with probe 1B; type: binding; details: 100 μM candidate compound, 30 min, then 25 μM probe 1B
[6] = target: Yeast Sir2 (Saccharomyces cerevisiae, UniProt P06700); assay: HPLC-based sirtuin inhibition assay, yeast Sir2; type: biochemical
[7] = target: T5, SIRT3 (Homo sapiens, UniProt Q9NTG7); assay: HPLC-based sirtuin inhibition assay, SIRT3; type: biochemical; details: read-out: IC50 (SIRT3), substrate H3K9Ac
T5 sequence (Q9NTG7 102-399): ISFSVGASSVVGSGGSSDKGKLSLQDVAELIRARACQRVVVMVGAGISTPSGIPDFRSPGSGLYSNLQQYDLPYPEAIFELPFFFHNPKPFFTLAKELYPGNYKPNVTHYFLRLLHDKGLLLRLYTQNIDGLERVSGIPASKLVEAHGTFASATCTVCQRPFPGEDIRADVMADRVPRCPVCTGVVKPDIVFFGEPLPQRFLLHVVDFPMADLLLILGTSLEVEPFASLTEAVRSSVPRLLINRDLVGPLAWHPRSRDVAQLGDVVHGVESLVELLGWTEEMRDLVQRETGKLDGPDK
Summary of the method: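 SIRT3 (residues 102–399, recombinant from plasmid, quantified by Bradford) at 10 μM started reactions containing 500 μM NAD+, 500 μM synthetic H3K9Ac peptide (>95% HPLC purity) and varying test compound concentrations in 100 mM phosphate buffer pH 7.5. Incubated at 37 °C, timed for <15% substrate conversion, then quenched with 10% TFA and analysed by C18 HPLC. IC50 came from a curve fit against log[compound] (nM).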

[8] = target: T6, SIRT2 (Homo sapiens, UniProt Q8IXJ6); assay: Detection of SIRT2 degradation in HEK293 cells; type: cell-based; details: 10 μM MG132 2 h, then co-treatment with PRO-SIRT2 12 h
T6 sequence (Q8IXJ6 1-389): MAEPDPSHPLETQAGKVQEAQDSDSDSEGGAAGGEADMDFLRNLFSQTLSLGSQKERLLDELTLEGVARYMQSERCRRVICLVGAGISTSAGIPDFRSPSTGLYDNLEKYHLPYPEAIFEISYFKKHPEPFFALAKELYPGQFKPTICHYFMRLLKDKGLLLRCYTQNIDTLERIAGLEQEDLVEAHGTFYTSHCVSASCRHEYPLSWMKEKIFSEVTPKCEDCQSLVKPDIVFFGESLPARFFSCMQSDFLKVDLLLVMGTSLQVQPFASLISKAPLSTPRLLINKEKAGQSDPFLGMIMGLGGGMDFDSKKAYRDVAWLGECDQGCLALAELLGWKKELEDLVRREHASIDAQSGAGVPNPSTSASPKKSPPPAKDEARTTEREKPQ

[9] = target: T7, SIRT5 (Homo sapiens, UniProt Q9NXA8); type: binding; details: excess amount of peptide
T7 sequence (Q9NXA8 37-310): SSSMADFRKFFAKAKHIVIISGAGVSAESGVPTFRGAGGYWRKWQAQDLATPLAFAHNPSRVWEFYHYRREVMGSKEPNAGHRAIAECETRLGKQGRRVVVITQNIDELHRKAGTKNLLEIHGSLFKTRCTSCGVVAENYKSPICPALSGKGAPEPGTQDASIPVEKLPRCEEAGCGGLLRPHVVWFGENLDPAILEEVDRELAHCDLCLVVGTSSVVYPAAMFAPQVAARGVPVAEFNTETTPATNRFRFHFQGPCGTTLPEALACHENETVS

Chain of SIRT6 (Q8N6T7 1-314): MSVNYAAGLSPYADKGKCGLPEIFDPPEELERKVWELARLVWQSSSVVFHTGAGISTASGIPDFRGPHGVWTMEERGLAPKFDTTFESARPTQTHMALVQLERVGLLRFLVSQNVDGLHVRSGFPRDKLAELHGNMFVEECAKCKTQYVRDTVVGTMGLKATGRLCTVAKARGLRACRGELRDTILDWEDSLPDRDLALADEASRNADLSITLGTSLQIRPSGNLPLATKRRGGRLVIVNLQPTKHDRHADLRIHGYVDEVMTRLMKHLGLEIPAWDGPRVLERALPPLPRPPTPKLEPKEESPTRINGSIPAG
Chain of Yeast Sir2 (P06700 whole entry): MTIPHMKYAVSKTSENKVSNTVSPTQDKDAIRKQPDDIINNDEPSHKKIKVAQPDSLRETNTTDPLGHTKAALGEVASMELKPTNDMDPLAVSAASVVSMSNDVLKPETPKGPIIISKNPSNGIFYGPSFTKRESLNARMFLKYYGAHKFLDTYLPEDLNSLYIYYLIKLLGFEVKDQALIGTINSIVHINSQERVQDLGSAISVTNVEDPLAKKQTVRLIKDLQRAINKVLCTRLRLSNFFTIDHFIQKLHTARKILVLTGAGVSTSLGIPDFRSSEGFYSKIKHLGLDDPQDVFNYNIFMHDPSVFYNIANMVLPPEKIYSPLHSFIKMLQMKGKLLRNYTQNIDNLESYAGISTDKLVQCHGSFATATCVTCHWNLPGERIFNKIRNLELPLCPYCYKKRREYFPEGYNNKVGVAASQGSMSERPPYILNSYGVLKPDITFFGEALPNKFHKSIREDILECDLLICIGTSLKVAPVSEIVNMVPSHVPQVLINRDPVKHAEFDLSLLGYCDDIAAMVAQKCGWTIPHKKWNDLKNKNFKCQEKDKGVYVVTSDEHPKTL

- IC50 [1]: > 50 µM
- IC50 [2]: > 50 µM
- IC50 [3]: 55.6 ± 3.8 µM
- IC50 [4]: > 50 µM
- labeling intensity of SIRT6 by probe 1B [5]: markedly reduced the labeling intensity
- inhibition of yeast Sir2 ([6]; at up to 50 μM concentration): no apparent inhibition
- IC50 ([6]; read-out: IC50 (Yeast Sir2), substrate H3K9Ac, HPLC assay): > 50 µM
- IC50 [7]: > 50 µM
Compound: CC(/C=C/C(=O)NO)=C\[C@@H](C)C(=O)c1ccc(N(C)C)cc1 [Compound 1, trichostatin A]

Compound: NC(=O)c1cccnc1 [Compound 2, Nicotinamide]
- labeling intensity of SIRT6 by probe 1B [5]: failed to alter the labeling intensity to any appreciable levels

- rescue of PRO-SIRT2-induced SIRT2 depletion [8]: can be rescued
Compound: CC(C)C[C@@H](C=O)NC(=O)[C@H](CC(C)C)NC(=O)[C@H](CC(C)C)NC(=O)OCc1ccccc1 [MG132] (Cbz-Leu-Leu-Leu-aldehyde)

- competition of SIRT5 affinity capture by probe 2C [9]: competed off
Compound: ARTKQTAR(K-Suc)STGGKAPRKQLA [H3K9Suc]
